System: Fibroblast
Assay: Multiplex assay against human fibroblast
Type: toxicity, cell-based
In short: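 Cells were classed with CellPathfinder machine-learning gating, first as Hoechst high-intensity objects or normal cells, then (normal cells) as healthy, pyknosed or fragmented nuclei, and finally (pyknosed cells) as mitotic or apoptotic. Staining of live cells at seeding used Hoechst33342, BioTracker Green Microtubule Cytoskeleton Dye, MitoTracker Red and Annexin V Alexa Fluor 680, with imaging on a CQ1 microscope at 37°C and 5% CO2 after compound addition. Tubulin, mitochondrial-mass and membrane-permeability phenotypes are per cents of healthy-nucleus cells.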

[1] = 12 h, 1 µM, compound concentration 1 uM, replicate 1
[2] = 12 h, 1 µM, compound concentration 1 uM, replicate 2
[3] = 12 h, 10 µM, compound concentration 10 uM, replicate 1
[4] = 12 h, 10 µM, compound concentration 10 uM, replicate 2
[5] = 24 h, 1 µM, compound concentration 1 uM, replicate 1
[6] = 24 h, 1 µM, compound concentration 1 uM, replicate 2
[7] = 24 h, 10 µM, compound concentration 10 uM, replicate 1
[8] = 24 h, 10 µM, compound concentration 10 uM, replicate 2

NC(=O)c1ccc2nc(-c3ccc(C4(N)CCC4)cc3)c(-c3ccccc3)n2n1 [BAY-1125976]
Population Apoptotic (%) [1]: 72% | Population Fragmented Nuclei (%) [1]: 53% | Population Healthy Nuclei (%) [1]: 33% | Population Hoechst High Intensity Objects (%) [1]: 38% | Population Mitochondria Different-Phenotype (%) [1]: 0% | Population Mitotic Cells (%) [1]: 27% | Population Normal (%) [1]: 61% | Population Pyknosed Nuclei (%) [1]: 13% | Population Tubulin-Different-Phenotype (%) [1]: 29% | Total Cell Count [1]: 587 | Population Apoptotic (%) [2]: 87% | Population Fragmented Nuclei (%) [2]: 56% | Population Healthy Nuclei (%) [2]: 31% | Population Hoechst High Intensity Objects (%) [2]: 51% | Population Mitochondria Different-Phenotype (%) [2]: 15% | Population Mitotic Cells (%) [2]: 12% | Population Normal (%) [2]: 48% | Population Pyknosed Nuclei (%) [2]: 12% | Population Tubulin-Different-Phenotype (%) [2]: 25% | Total Cell Count [2]: 131 | Population Apoptotic (%) [3]: 59% | Population Fragmented Nuclei (%) [3]: 27% | Population Healthy Nuclei (%) [3]: 51% | Population Hoechst High Intensity Objects (%) [3]: 13% | Population Mitochondria Different-Phenotype (%) [3]: 3% | Population Mitotic Cells (%) [3]: 40% | Population Normal (%) [3]: 86% | Population Pyknosed Nuclei (%) [3]: 20% | Population Tubulin-Different-Phenotype (%) [3]: 2% | Total Cell Count [3]: 208 | Population Apoptotic (%) [4]: 20% | Population Fragmented Nuclei (%) [4]: 54% | Population Healthy Nuclei (%) [4]: 36% | Population Hoechst High Intensity Objects (%) [4]: 40% | Population Mitochondria Different-Phenotype (%) [4]: 0% | Population Mitotic Cells (%) [4]: 80% | Population Normal (%) [4]: 59% | Population Pyknosed Nuclei (%) [4]: 10% | Population Tubulin-Different-Phenotype (%) [4]: 5% | Total Cell Count [4]: 84 | Population Apoptotic (%) [5]: 78% | Population Fragmented Nuclei (%) [5]: 53% | Population Healthy Nuclei (%) [5]: 36% | Population Hoechst High Intensity Objects (%) [5]: 41% | Population Mitochondria Different-Phenotype (%) [5]: 2% | Population Mitotic Cells (%) [5]: 21% | Population Normal (%) [5]: 58% | Population Pyknosed Nuclei (%) [5]: 10% | Population Tubulin-Different-Phenotype (%) [5]: 20% | Total Cell Count [5]: 564 | Population Apoptotic (%) [6]: 63% | Population Fragmented Nuclei (%) [6]: 63% | Population Healthy Nuclei (%) [6]: 22% | Population Hoechst High Intensity Objects (%) [6]: 39% | Population Mitochondria Different-Phenotype (%) [6]: 11% | Population Mitotic Cells (%) [6]: 36% | Population Normal (%) [6]: 60% | Population Pyknosed Nuclei (%) [6]: 14% | Population Tubulin-Different-Phenotype (%) [6]: 47% | Total Cell Count [6]: 128 | Population Apoptotic (%) [7]: 52% | Population Fragmented Nuclei (%) [7]: 19% | Population Healthy Nuclei (%) [7]: 65% | Population Hoechst High Intensity Objects (%) [7]: 15% | Population Mitochondria Different-Phenotype (%) [7]: 2% | Population Mitotic Cells (%) [7]: 48% | Population Normal (%) [7]: 84% | Population Pyknosed Nuclei (%) [7]: 15% | Population Tubulin-Different-Phenotype (%) [7]: 3% | Total Cell Count [7]: 192 | Population Apoptotic (%) [8]: 28% | Population Fragmented Nuclei (%) [8]: 45% | Population Healthy Nuclei (%) [8]: 41% | Population Hoechst High Intensity Objects (%) [8]: 36% | Population Mitochondria Different-Phenotype (%) [8]: 4% | Population Mitotic Cells (%) [8]: 71% | Population Normal (%) [8]: 63% | Population Pyknosed Nuclei (%) [8]: 13% | Population Tubulin-Different-Phenotype (%) [8]: 0% | Total Cell Count [8]: 80

CC[C@@H]1C(=O)N(C)c2cnc(Nc3ccc(C(=O)NC4CCN(C)CC4)cc3OC)nc2N1C1CCCC1 [BI-2536]
Population Apoptotic (%) [1]: 82% | Population Fragmented Nuclei (%) [1]: 37% | Population Healthy Nuclei (%) [1]: 51% | Population Hoechst High Intensity Objects (%) [1]: 13% | Population Membrane Permeable-Phenotype (%) [1]: 6% | Population Mitotic Cells (%) [1]: 17% | Population Normal (%) [1]: 86% | Population Pyknosed Nuclei (%) [1]: 11% | Population Tubulin-Different-Phenotype (%) [1]: 10% | Total Cell Count [1]: 236 | Population Apoptotic (%) [2]: 100% | Population Fragmented Nuclei (%) [2]: 60% | Population Healthy Nuclei (%) [2]: 35% | Population Hoechst High Intensity Objects (%) [2]: 51% | Population Membrane Permeable-Phenotype (%) [2]: 0% | Population Mitochondria Different-Phenotype (%) [2]: 5% | Population Mitotic Cells (%) [2]: 0% | Population Normal (%) [2]: 48% | Population Pyknosed Nuclei (%) [2]: 4% | Population Tubulin-Different-Phenotype (%) [2]: 0% | Total Cell Count [2]: 98 | Population Fragmented Nuclei (%) [3]: 38% | Population Healthy Nuclei (%) [3]: 50% | Population Hoechst High Intensity Objects (%) [3]: 22% | Population Membrane Permeable-Phenotype (%) [3]: 2% | Population Mitochondria Different-Phenotype (%) [3]: 7% | Population Mitotic Cells (%) [3]: 19% | Population Normal (%) [3]: 77% | Population Pyknosed Nuclei (%) [3]: 11% | Population Tubulin-Different-Phenotype (%) [3]: 31% | Total Cell Count [3]: 347 | Population Apoptotic (%) [4]: 80% | Population Fragmented Nuclei (%) [4]: 50% | Population Healthy Nuclei (%) [4]: 41% | Population Hoechst High Intensity Objects (%) [4]: 26% | Population Membrane Permeable-Phenotype (%) [4]: 3% | Population Mitochondria Different-Phenotype (%) [4]: 25% | Population Mitotic Cells (%) [4]: 20% | Population Normal (%) [4]: 73% | Population Pyknosed Nuclei (%) [4]: 7% | Population Tubulin-Different-Phenotype (%) [4]: 62% | Total Cell Count [4]: 89 | Population Apoptotic (%) [5]: 80% | Population Fragmented Nuclei (%) [5]: 33% | Population Healthy Nuclei (%) [5]: 53% | Population Hoechst High Intensity Objects (%) [5]: 18% | Population Membrane Permeable-Phenotype (%) [5]: 3% | Population Mitochondria Different-Phenotype (%) [5]: 8% | Population Mitotic Cells (%) [5]: 20% | Population Normal (%) [5]: 81% | Population Pyknosed Nuclei (%) [5]: 13% | Population Tubulin-Different-Phenotype (%) [5]: 6% | Total Cell Count [5]: 225 | Population Apoptotic (%) [6]: 100% | Population Fragmented Nuclei (%) [6]: 59% | Population Healthy Nuclei (%) [6]: 38% | Population Hoechst High Intensity Objects (%) [6]: 48% | Population Membrane Permeable-Phenotype (%) [6]: 5% | Population Mitochondria Different-Phenotype (%) [6]: 0% | Population Mitotic Cells (%) [6]: 0% | Population Normal (%) [6]: 51% | Population Pyknosed Nuclei (%) [6]: 2% | Population Tubulin-Different-Phenotype (%) [6]: 11% | Total Cell Count [6]: 92 | Population Apoptotic (%) [7]: 75% | Population Fragmented Nuclei (%) [7]: 35% | Population Healthy Nuclei (%) [7]: 55% | Population Hoechst High Intensity Objects (%) [7]: 36% | Population Membrane Permeable-Phenotype (%) [7]: 1% | Population Mitochondria Different-Phenotype (%) [7]: 21% | Population Mitotic Cells (%) [7]: 25% | Population Normal (%) [7]: 63% | Population Pyknosed Nuclei (%) [7]: 10% | Population Tubulin-Different-Phenotype (%) [7]: 21% | Total Cell Count [7]: 376 | Population Apoptotic (%) [8]: 100% | Population Fragmented Nuclei (%) [8]: 57% | Population Healthy Nuclei (%) [8]: 28% | Population Hoechst High Intensity Objects (%) [8]: 35% | Population Membrane Permeable-Phenotype (%) [8]: 0% | Population Mitochondria Different-Phenotype (%) [8]: 35% | Population Mitotic Cells (%) [8]: 0% | Population Normal (%) [8]: 64% | Population Pyknosed Nuclei (%) [8]: 14% | Population Tubulin-Different-Phenotype (%) [8]: 57% | Total Cell Count [8]: 76
